Results on two compounds are retold here after ChEMBL document CHEMBL1144404, “Aminoimidazolylmethyluracil analogues as potent inhibitors of thymidine phosphorylase and their bioreductive nitroimidazolyl prodrugs” (J Med Chem, 2005).

Experiment [1] deals with Thymidine phosphorylase (Escherichia coli K-12) (UniProt P07650). As to the kind of experiment: Ratio of Kcat to Km for Escherichia coli thymidine phosphorylase. In short, it runs like this: (§1)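 Continuous UV assay at 355 nm and 25 °C in 0.2 mL of 0.1 M potassium phosphate pH 7.4, using recombinant E. coli TP (ca. 0.00883 units per assay) added to start the reaction. Substrate is thymidine or 5-nitro-2'-deoxyuridine; phosphorolysis to 5-nitrouracil followed (εM 13300 M-1 cm-1 for substrate).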
Thymidine phosphorylase (Escherichia coli K-12), sequence (P07650 whole entry, looked up): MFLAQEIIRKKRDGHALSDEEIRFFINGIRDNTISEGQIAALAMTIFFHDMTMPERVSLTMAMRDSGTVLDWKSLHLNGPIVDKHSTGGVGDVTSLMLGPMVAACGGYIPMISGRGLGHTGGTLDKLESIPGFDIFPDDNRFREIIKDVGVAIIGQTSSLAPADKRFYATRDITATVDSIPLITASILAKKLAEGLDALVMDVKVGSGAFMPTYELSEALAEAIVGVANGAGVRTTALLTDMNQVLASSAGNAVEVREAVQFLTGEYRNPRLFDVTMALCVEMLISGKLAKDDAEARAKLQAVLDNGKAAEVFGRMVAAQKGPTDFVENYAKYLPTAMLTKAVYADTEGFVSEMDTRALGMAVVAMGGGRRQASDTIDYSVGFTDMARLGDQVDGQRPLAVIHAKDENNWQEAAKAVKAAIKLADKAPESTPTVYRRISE

Experiment [2] shares this target. Briefly: Catalytic constant against Escherichia coli thymidine phosphorylase. In short, it runs like this: as §1
Experiment [3] addresses T1, Thymidine phosphorylase (Homo sapiens) (UniProt P19971).
T1 sequence (whole entry): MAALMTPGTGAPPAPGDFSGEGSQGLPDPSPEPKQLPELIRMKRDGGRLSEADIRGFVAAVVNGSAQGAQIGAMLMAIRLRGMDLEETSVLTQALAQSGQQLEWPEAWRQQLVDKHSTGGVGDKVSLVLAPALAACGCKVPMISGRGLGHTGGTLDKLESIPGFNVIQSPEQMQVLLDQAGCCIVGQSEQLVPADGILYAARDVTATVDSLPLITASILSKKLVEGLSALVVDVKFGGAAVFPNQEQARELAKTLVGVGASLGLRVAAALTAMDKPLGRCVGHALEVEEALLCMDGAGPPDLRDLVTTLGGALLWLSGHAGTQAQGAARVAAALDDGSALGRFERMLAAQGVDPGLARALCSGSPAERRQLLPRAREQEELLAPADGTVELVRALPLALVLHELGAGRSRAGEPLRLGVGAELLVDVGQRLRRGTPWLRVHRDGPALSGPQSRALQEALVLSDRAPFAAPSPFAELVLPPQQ
As to the kind of experiment: Catalytic constant against human thymidine phosphorylase. In short, it runs like this:
(§2)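 Recombinant human TP expressed in V79 Chinese hamster cells, 0.065 absorbance unit per assay. Continuous spectrophotometric assay at 355 nm, 25 °C, 0.1 M phosphate buffer pH 7.4, 0.2 mL total volume, with 5-nitro-2'-deoxyuridine as substrate; kinetic constants from initial rates.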

Experiment [4] addresses T1, Thymidine phosphorylase (Homo sapiens). Briefly: Ratio of Kcat to Km against human thymidine phosphorylase. In short, it runs like this:
as §2

Regarding `Cc1cn([C@H]2C[C@H](O)[C@@H](CO)O2)c(=O)[nH]c1=O`, the Ratio in experiment [1] stood at 7.4e+06 M⁻¹ s⁻¹. Further, the k cat in experiment [2] was determined as 1770 s⁻¹.
As for `O=c1[nH]c(=O)n([C@H]2C[C@H](O)[C@@H](CO)O2)cc1[N+](=O)[O-]`, the k cat in experiment [3] was determined as 2.88 s⁻¹; in experiment [2], 20 s⁻¹. Besides, the figures for the Ratio in experiment [1] and in experiment [4] were 87000 M⁻¹ s⁻¹ and 18000 M⁻¹ s⁻¹, respectively.
